Measured values pooled from the literature.
pEC50, pIC50, pKd, pKi: −log10 of the molar value.
HTR2B: 5-hydroxytryptamine receptor 2B (HTR2B, Homo sapiens, UniProt P41595)
HTR2C: 5-hydroxytryptamine receptor 2C (HTR2C, Homo sapiens, UniProt P28335)
HLA class I histocompatibility antigen, B alpha chain: HLA class I histocompatibility antigen, B alpha chain (Homo sapiens, UniProt P01889)

COc1cc2c(cc1OC)-c1c(OC)c(OC)cc3c1[C@H](C2)N(C)CC3 (racemic)
pKi (HTR2B; ligand displacement; radioligand): 6.21

COc1cc2c(cc1OC)CN(CCc1ccc(NC(=O)c3cccc4c(=O)c5cccc(OC)c5[nH]c34)cc1)CC2
pKi (HTR2C; cell-free assay): 7.03

CC(C)C[C@H](NC(=O)[C@@H]1CCCN1C(=O)[C@H](Cc1c[nH]c2ccccc12)NC(=O)[C@H](CC(=O)O)NC(=O)[C@H](Cc1ccc(O)cc1)NC(=O)[C@@H](NC(=O)[C@@H](N)Cc1ccc(O)cc1)C(C)C)C(=O)N[C@H](C(=O)N[C@@H](Cc1ccccc1)C(=O)O)[C@@H](C)O
pIC50 (HLA class I histocompatibility antigen, B alpha chain; cell-free assay): 4.62

Nc1ncnc2c1ncn2[C@@H]1O[C@H](C[C@@H](N)CC[C@H](N)C(=O)O)[C@@H](O)[C@H]1O
pIC50 (mRNA cap guanine-N(7) methyltransferase (RNMT, Homo sapiens, UniProt O43148); enzyme activity; inhibitor): 5.04

O=C(O)CC(O)(CC(=O)O)C(=O)O
pKi (Tyrosine-protein phosphatase non-receptor type 5 (PTPN5, Homo sapiens, UniProt P54829); enzyme activity; inhibitor): 2.39

CSCC[C@H](NC(=O)[C@H](CO)NC(=O)[C@H](CC(C)C)NC(=O)[C@H](CO)NC(=O)[C@H](Cc1c[nH]cn1)NC(=O)CNC(=O)[C@H](Cc1ccc(O)cc1)NC(=O)[C@H](CC(C)C)NC(=O)[C@@H](N)CCCNC(=N)N)C(=O)O
pIC50 (HLA class I histocompatibility antigen, B alpha chain; cell-free assay): 6.23

COc1cc(CCNC(CO)c2ccccc2)c(OC)cc1C#N (centres unmarked)
pEC50 (HTR2C; G protein activation; agonist; BRET): 5.54

O=[N+]([O-])c1ccc(O)c([N+](=O)[O-])c1
pKd (Casein kinase I isoform delta (CSNK1D, Homo sapiens, UniProt P48730); binding; SPR): < 4.30

COc1cc2c3c(c1OC)-c1c(cccc1OC)CC3N(C)CC2 (racemic)
pKi (HTR2B; ligand displacement; radioligand): 6.22

COc1cc(CCNC(c2ccccc2O)C2CC2)c(OC)cc1C#N (centres unmarked)
pEC50 (HTR2C; calcium signal; agonist): < 5.00

CC[C@H](C)[C@H](NC(=O)[C@@H](N)CCC(=O)O)C(=O)N[C@@H](C)C(=O)N1CCC[C@H]1C(=O)N[C@H](C(=O)N[C@@H](CC(C)C)C(=O)N[C@@H](Cc1c[nH]cn1)C(=O)N[C@@H](CO)C(=O)N[C@H](C(=O)O)[C@@H](C)OP(=O)(O)O)C(C)C
pKd (Serine/threonine-protein kinase PLK1, polo-box (PLK1, Homo sapiens, UniProt P53350); binding; MST; pH 8): 7.57

CC[C@H](C)[C@H](NC(=O)[C@@H](N)CCCNC(=N)N)C(=O)N[C@@H](Cc1ccc(O)cc1)C(=O)NCC(=O)N1CCC[C@H]1C(=O)N1CCC[C@H]1C(=O)N[C@@H](Cc1c[nH]cn1)C(=O)N[C@@H](CCC(N)=O)C(=O)N[C@@H](Cc1ccccc1)C(=O)O
pIC50 (HLA class I histocompatibility antigen, B alpha chain; cell-free assay): 5.64

CCCCC1CNC2CCc3ccc(OC)cc3C12 (racemic)
pKi (HTR2B; ligand displacement; radioligand): 6.77

CC[C@H](C)[C@H](NC(=O)[C@@H](NC(=O)[C@H](CCCCN)NC(=O)[C@H](Cc1c[nH]cn1)NC(=O)[C@H](Cc1ccc(O)cc1)NC(=O)[C@H](CCSC)NC(=O)[C@@H](N)CCCNC(=N)N)C(C)C)C(=O)N[C@H](C(=O)N[C@@H](Cc1ccccc1)C(=O)O)[C@@H](C)O
pIC50 (HLA class I histocompatibility antigen, B alpha chain; cell-free assay): 5.76

O=C1Nc2ccc3ncsc3c2/C1=C/c1cnc[nH]1
pIC50 (Serine/threonine-protein kinase Nek6 (NEK6, Homo sapiens, UniProt Q9HC98); enzyme activity; inhibitor): 4.56

CC[C@H](C)[C@H](NC(=O)[C@@H]1CCCN1C(=O)[C@H](Cc1c[nH]cn1)NC(=O)[C@H](CCCCN)NC(=O)[C@H](Cc1ccccc1)NC(=O)[C@H](CC(C)C)NC(=O)[C@@H](N)CCCCN)C(=O)N[C@@H](CCC(N)=O)C(=O)N[C@@H](CC(C)C)C(=O)O
pIC50 (HLA class I histocompatibility antigen, B alpha chain; cell-free assay): 5.13

COc1cc(C(F)(F)F)c(OC)cc1C1CCCNC1 (centres unmarked)
pEC50 (HTR2B; G protein activation; agonist; BRET): 6.92
